The record followed here is ChEMBL document CHEMBL1127567, “Retro-binding tripeptide thrombin active-site inhibitors: discovery, synthesis, and molecular modeling” (J Med Chem, 1994).

SMILES strings stand for the structures. Square brackets hold non-standard residues; d marks the D form. Peptide text beside a SMILES is read from it. Phe(ol) = N[C@H](CO)Cc1ccccc1; Ahp = NCCCCCCC(=O)O; Ahx = NCCCCCC(=O)O; Ava = NCCCCC(=O)O; GABA = NCCCC(=O)O

The target of test [1] is T1, Prothrombin (Homo sapiens, UniProt P00734). Description: In vitro activity against thrombin with 10 uM substrate s-2238 (D-Phe-Pip-Arg-pNA).
Another test deals with Coagulation factor X (Homo sapiens, UniProt P00742). Kind of test: In vitro activity against Factor Xa was determined.
The target of test [2] is T2, Plasminogen (Homo sapiens, UniProt P00747). Description: In vitro activity against plasmin was determined.
The target of the next test is Serine protease 1 (Homo sapiens, UniProt P07477). Description: In vitro activity against trypsin was determined.
In test [3] the target is T2, Plasminogen. Description: In vitro activity against […] was determined.
Test [4] addresses T1, Prothrombin. Kind of test: In vitro activity against thrombin was determined.
Test [5] has as its target T1, Prothrombin. Kind of test: In vitro activity against thrombin was determined, using a 10 uM substrate s-2238 (D-Phe-Pip-Arg-pNA); 20-30. The procedure, abridged:
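Human α-thrombin (0.1 unit/mL) preincubated with inhibitor for 3 min at room temperature in pH 7.4 buffer (30 mM HEPES, 145 mM NaCl, 5 mM KCl, 1 mg/mL PEG-8000). […] Absorbance change at 405 nm followed kinetically. Values are means of at least triplicate determinations.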

T2 sequence (P00747 97-580 limits assumed): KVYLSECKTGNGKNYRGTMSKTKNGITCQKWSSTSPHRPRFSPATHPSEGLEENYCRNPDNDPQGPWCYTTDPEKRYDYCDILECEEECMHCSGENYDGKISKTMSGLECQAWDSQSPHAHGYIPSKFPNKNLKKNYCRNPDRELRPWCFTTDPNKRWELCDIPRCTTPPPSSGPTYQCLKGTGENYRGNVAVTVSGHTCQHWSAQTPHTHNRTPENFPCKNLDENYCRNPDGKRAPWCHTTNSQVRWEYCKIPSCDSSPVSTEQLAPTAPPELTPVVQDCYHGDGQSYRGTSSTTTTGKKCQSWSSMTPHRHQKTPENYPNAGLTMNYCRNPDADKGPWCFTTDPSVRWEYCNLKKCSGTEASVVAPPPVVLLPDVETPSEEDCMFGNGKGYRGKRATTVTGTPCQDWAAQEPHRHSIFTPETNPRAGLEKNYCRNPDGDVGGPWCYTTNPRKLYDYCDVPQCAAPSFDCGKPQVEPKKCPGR
T2 sequence (P00747 581-810 limits assumed): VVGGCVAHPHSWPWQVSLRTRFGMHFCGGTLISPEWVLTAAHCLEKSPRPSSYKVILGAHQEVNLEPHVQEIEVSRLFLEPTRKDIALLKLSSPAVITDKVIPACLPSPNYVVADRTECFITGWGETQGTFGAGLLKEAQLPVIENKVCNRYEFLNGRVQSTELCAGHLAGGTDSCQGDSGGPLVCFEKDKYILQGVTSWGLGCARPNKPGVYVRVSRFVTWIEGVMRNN
Coagulation factor X, sequence (P00742 41-179 limits assumed): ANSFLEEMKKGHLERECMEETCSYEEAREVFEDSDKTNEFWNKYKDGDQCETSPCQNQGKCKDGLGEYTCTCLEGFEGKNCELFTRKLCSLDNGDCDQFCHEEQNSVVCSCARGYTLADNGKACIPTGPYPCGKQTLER
Coagulation factor X, sequence (P00742 235-488 limits assumed): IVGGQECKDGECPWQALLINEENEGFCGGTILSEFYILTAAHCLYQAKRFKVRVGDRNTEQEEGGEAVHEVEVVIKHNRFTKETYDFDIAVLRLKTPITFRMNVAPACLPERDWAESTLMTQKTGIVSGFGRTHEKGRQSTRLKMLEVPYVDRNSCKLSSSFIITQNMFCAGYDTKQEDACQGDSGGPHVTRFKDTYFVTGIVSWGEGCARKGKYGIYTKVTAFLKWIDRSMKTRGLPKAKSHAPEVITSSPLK
Serine protease 1, sequence (P07477 whole entry): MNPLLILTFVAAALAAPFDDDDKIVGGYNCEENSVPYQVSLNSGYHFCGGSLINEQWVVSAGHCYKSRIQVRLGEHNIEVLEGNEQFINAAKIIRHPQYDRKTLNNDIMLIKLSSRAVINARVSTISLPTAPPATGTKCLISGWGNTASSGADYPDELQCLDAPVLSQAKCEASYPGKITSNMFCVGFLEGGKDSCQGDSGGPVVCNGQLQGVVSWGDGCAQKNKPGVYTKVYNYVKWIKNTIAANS

The compound `CC(C)C[C@H](NC(=O)[C@@H](N)Cc1ccccc1)C(=O)N[C@@H](CC1CCCCC1)[C@@H](O)c1nccs1` registered an IC50 against Prothrombin [1] of over 530 µM.
Still for that read-out and setting: the same measure for `CC(C)C[C@H](NC(=O)[C@H](Cc1ccccc1)NC(=O)CCCCCN)C(=O)N[C@@H](CC1CCCCC1)[C@@H](O)c1nccs1`: 7.5 µM.
`CC(C)C[C@H](NC(=O)[C@H](Cc1ccccc1)NC(=O)CCCN=C(N)N)C(=O)N[C@@H](CC1CCCCC1)[C@@H](O)c1nccs1`: the IC50 was determined as 6 µM against Coagulation factor X and 143 µM against Plasminogen [2].
In turn, `COC(=O)C(O)[C@H](CCCCN)NC(=O)[C@@H]1CCCN1C(=O)[C@@H](Cc1ccccc1)NC(=O)CCCCCN` (some centres undefined) displayed an IC50 at Prothrombin [1] of 17.6 µM.
Regarding `CC(C)C[C@H](NC(=O)[C@H](Cc1ccccc1)NC(=O)CCCCN)C(=O)N[C@H](CO)Cc1ccccc1` (H-[Ava]FL[Phe(ol)]), the IC50 against Prothrombin [1] was determined as 100 µM.
Still for that read-out and setting: the same measure for `COC(=O)[C@H](Cc1ccccc1)NC(=O)[C@H](CC(C)C)NC(=O)[C@H](Cc1ccccc1)NC(=O)CCCCNC(=N)N`: 154 µM; for `COC(=O)[C@H](Cc1ccccc1)NC(=O)[C@H](CC(C)C)NC(=O)[C@H](Cc1ccccc1)NC(=O)CCCCCCN` (H-[Ahp]FLF-OMe): 330 µM.
`COC(=O)[C@H](Cc1ccccc1)NC(=O)[C@H](CC(C)C)NC(=O)[C@H](Cc1ccccc1)NC(=O)CCCNC(=N)N`: inhibition against Prothrombin [1] was half-maximal at 1.41 µM (IC50).
Same read-out and setting: the same measure for `COC(=O)[C@H](Cc1ccccc1)NC(=O)[C@H](CC(C)C)NC(=O)[C@H](Cc1ccccc1)NC(=O)CCCN` (H-[GABA]FLF-OMe): over 300 µM.
For the compound `CN[C@H](Cc1ccccc1)C(=O)N1CCC[C@H]1C(=O)N[C@H](C=O)CCCN=C(N)N`, the IC50 worked out at 0.008 µM against Serine protease 1, 0.23 µM against Plasminogen [3], 4 µM against Coagulation factor X and 0.008 µM against Prothrombin [4].
On to `COC(=O)C(O)[C@H](CCCCN)NC(=O)[C@@H]1CCCN1C(=O)[C@H](N)Cc1ccccc1` (some centres undefined), for which the IC50 on Prothrombin [5] came out at 30 µM.
On Prothrombin [1], `COC(=O)[C@H](Cc1ccccc1)NC(=O)[C@H](CC(C)C)NC(=O)[C@H](Cc1ccccc1)NC(=O)CCCCCN` (H-[Ahx]FLF-OMe) yielded an IC50 of 80 µM.
Same read-out and setting: the same measure for `COC(=O)[C@H](Cc1ccccc1)NC(=O)[C@H](CC(C)C)NC(=O)[C@@H](N)Cc1ccccc1` (H-Phe-Leu-Phe-OMe): over 333 µM; for `COC(=O)[C@H](Cc1ccccc1)NC(=O)[C@H](CC(C)C)NC(=O)[C@H](Cc1ccccc1)NC(=O)CCCCN` (H-[Ava]FLF-OMe): 57.1 µM.
The same measure, in the same setting: to `COC(=O)[C@H](Cc1ccccc1)NC(=O)[C@H](CC(C)C)NC(=O)[C@H](Cc1ccccc1)NC(=O)CCCCCNC(=N)N` belongs over 200 µM.
